HTR2A ag – activates the mouse 5-HT2A serotonin receptor; hit rate 0.66% among 360,000; activation, % at 7.6 µM; CHO-K1 mHTR2A beta-arrestin complementation, luminescence; percent of 30 µM serotonin response;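 active = activation above a run cutoff, the mean activation of all tested compounds plus 3 SD, cut at about 14% in these data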;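 note: 0% = plate median of compound wells and 100% = 30 µM serotonin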
IMP-1 inh – inhibitors of Pseudomonas aeruginosa IMP-1 metallo-beta-lactamase | inhibition, % at 5.6 µM | hit rate 0.45% among 290,000 | purified IMP-1, nitrocefin hydrolysis, epi-absorbance fluorescence;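 active = inhibition above the mean plus 3 SD of all compounds in the same screening run, cut at about 4.5% in these data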;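 note: 0% = IMP-1 with DMSO and 100% = DMSO wells lacking enzyme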
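System: purified IMP-1; amount: IMP-1 0.2 nM before substrate addition; compound: single dose, 5.6 µM; times: 25 °C, 15 min preincubation, 25 min reaction; signal: Epi-absorbance via hydrolysed-nitrocefin quenching of white-plate fluorescence, 480/530 nm, EDTA stop; benchmarks: DMSO with and without IMP-1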
VIM-2 inhibitor – blocks Pseudomonas aeruginosa VIM-2 metallo-beta-lactamase; purified VIM-2, nitrocefin hydrolysis, epi-absorbance fluorescence; inhibition, % at 5.6 µM; hit rate 0.89% among 290,000; AID 1527;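 active = inhibition above the mean of all tested compounds plus 3 SD, cutoff set per screening run, cut at about 7.5% in these data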;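 note: red hydrolysis product quenches plate fluorescence so inhibitors raise well fluorescence; 0% = enzyme with DMSO and 100% = DMSO without enzyme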
dFosB act-1 – mouse delta FosB homodimer activation; purified delta FosB, TAMRA-CDK5 oligo fluorescence polarization; percent of positive-control signal above neutral wells; P13346; activation, % at 25 µM; hit rate 0.99% among 340,000;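 active = mean activation above about 17%, with every replicate also reaching it, limit read from the data, passing the limit was not always enough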
Target sequence (P13346 whole entry, looked up): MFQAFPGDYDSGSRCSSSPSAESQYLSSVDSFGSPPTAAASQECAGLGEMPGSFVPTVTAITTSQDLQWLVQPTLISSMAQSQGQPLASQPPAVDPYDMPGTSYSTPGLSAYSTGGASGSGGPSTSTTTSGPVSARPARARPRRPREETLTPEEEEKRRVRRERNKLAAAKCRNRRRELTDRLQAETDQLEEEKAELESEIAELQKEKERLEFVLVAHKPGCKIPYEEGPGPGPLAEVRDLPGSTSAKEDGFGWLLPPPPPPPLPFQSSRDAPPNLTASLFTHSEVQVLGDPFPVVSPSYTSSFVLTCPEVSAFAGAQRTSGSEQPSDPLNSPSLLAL
dFosB act-2 – enhances mouse delta FosB homodimer binding to DNA | shares compounds with dFosB act-1 | purified delta FosB, TAMRA-CDK5 oligo fluorescence polarization; normalised: neutral wells 0, positive control 100 | activation, % at 24.9 µM | 2,400 tested, under 10 active | AID 588690;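 active = highest replicate activation at or above 34% and every replicate reaching that threshold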;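 note: higher polarization means more probe DNA bound by delta FosB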
An asterisk follows results filed as active; ? = inconclusive; . = not tested or not shown. In the library only some 2.5% were active in any assay of this set; here they are far more common.

SMILES | HTR2A ag | IMP-1 inh | VIM-2 inhibitor | dFosB act-1 | dFosB act-2
CN=c1sc2c(n1C)C(=O)c1ccccc1C2=O | -1 | . | . | 0 | .
COc1cc2c(cc1OC)CN(c1nc(CN3CCCCC3)nc3sc4c(c13)CCCC4)CC2 | -2 | -1 | 5 | 1 | .
Cc1ccc(NC(=O)CC2=NC(=O)C(CC(=O)Nc3ccccc3F)S2)cc1 (stereo not drawn) | 0 | -3 | -3 | 46* | 4
Cc1nn(-c2cc(N3CCCCCC3)ccc2[N+](=O)[O-])c(=O)c2ccccc12 | 3 | -4 | -3 | -1 | .
COc1ccc(C=NNC(=O)c2ccccc2OCc2ccc(F)cc2)c(OC)c1 | -6 | . | . | -2 | .
CSc1ccc(-c2sc(Nc3ccccc3)n[n+]2-c2ccc(F)cc2)cc1 | . | -4 | -2 | 23* | 6
COc1ccc2[nH]c3c(c2c1)CCN1C(=O)C(CC(=O)NCCc2ccccn2)C[C@H](C(=O)N2CCCCC2)[C@@]31C (stereo partly drawn) | 1 | . | . | 0 | .
CCOc1ccc(CNC(=O)C2CCN(c3nnc(C)c4c(C)n(-c5ccc(C)cc5)nc34)CC2)cc1 | -9 | 3 | 0 | 78* | -11
Cc1cc(=O)n2c(C(=O)Nc3ccc(C)c(C)c3)c(C(=O)Nc3ccccc3)sc2n1 | 2 | -2 | 0 | 34* | 1
COc1ccc2cc(/C=N/NC(=O)c3ccc(CN(c4cccc(Cl)c4Cl)S(C)(=O)=O)cc3)c(Cl)nc2c1 | 0 | -4 | -1 | 46* | ?
Cc1cc(NC(=O)CSCC(=O)OCC(=O)c2ccc(Br)cc2)no1 | 6 | . | . | . | .
Cc1ccc(CNC(=O)CCCn2c(=O)c3ccccc3n(CC(=O)NC3CCCC3)c2=O)cc1 | -2 | -2 | -3 | 27* | -2
Cc1nc(NC(=O)CSc2ccc(-c3nc4ccccc4[nH]3)cn2)sc1C | 2 | -1 | -3 | 47* | 2
COc1cc(/C=N/NC(=S)NC(C)C)ccc1OCC(=O)Nc1c(C)cc(C)cc1C | 4 | -2 | -5 | 29* | 0
N/C(=N\OC(=O)COc1ccc(Cl)cc1Cl)c1cccnc1 | 0 | -2 | -3 | 24* | -4
CC1CC(C)CN(C(=O)c2ccc(C(=O)c3ccccc3)cc2)C1 (stereo not drawn) | -4 | . | . | -6 | .
Cc1nn(C)c(C)c1N1C(=O)c2cccc3c(Br)ccc(c23)C1=O | 1 | 1 | 1 | 3 | .
CCOc1ccccc1CN1CCCC(C(=O)Nc2cccc(-n3cccn3)c2)C1 (stereo not drawn) | -8 | -4 | 0 | -16 | .
Cc1cccc(OCC(=O)Nc2ccc3c(c2)C(=O)NC3=O)c1 | 3 | -3 | -2 | -3 | .
CC(=O)Nc1ccc(S(=O)(=O)NCCc2cn3nc(C)c(C)nc3n2)cc1 | 8 | -2 | -2 | -4 | .
COc1ccc(Cc2nc3c4c(ncn3n2)Oc2c(ccc3ccccc23)C4c2ccc(OC)c(OC)c2)cc1 (stereo not drawn) | 6 | -2 | -3 | 32* | 4
Nc1nonc1-n1nnc(C(=O)N/N=C/c2ccc3c(c2)OCO3)c1-c1ccccc1 | -3 | -2 | 0 | 18* | 1
O=C(/C=C/c1ccc([N+](=O)[O-])cc1)Oc1ccc(/C=N/NC(=O)c2ccncc2)cc1 | -2 | -4 | -3 | 26* | 6
O=C(N/N=C/c1coc2ccccc2c1=O)c1cc(O)cc(O)c1 | -3 | -1 | 0 | -15 | .
CCOc1ccc2nc(N(CCN(C)C)C(=O)c3ccc4c(c3)CCCC4)sc2c1 | -9 | -1 | -1 | 30* | 0
SMILES | HTR2A ag | IMP-1 inh | VIM-2 inhibitor | dFosB act-1 | dFosB act-2
Cc1cccc(NC(=O)c2cc3c(=O)n4ccccc4nc3s2)c1 | 4 | -1 | 1 | 16* | 4
COc1cc(NC(=O)c2ccc3c(=O)n(Cc4ccco4)c(=S)[nH]c3c2)cc(OC)c1OC | -4 | -4 | -4 | 31* | -1
O=C(NNC(=O)c1ccccc1O)c1cc2ccccc2o1 | -3 | . | . | -10 | .
COc1ccc2cc(C)c3nnc(SCC(=O)Nc4nc(-c5ccccc5)cs4)n3c2c1 | 0 | -3 | -1 | 41* | 2
Cn1c(=O)c2c(ncn2CC(=O)Nc2nc(-c3ccc(F)c(F)c3)cs2)n(C)c1=O | 3 | -1 | -1 | 32* | 9
Cn1cnnc1SC(C(=O)Nc1cc(Cl)cc(Cl)c1)c1ccccc1 (stereo not drawn) | 0 | -1 | -3 | 20* | 12
Brc1cc2c(cc1CSc1ncccn1)OCO2 | 2 | -4 | -3 | -5 | .
CCCn1nc(C(=O)Nc2cc(S(=O)(=O)Nc3ccc(OC)cc3)ccc2O)c2ccccc2c1=O | -5 | . | . | 21* | 2
COc1ccccc1NC(=O)Cn1nnc(C(=O)NCc2cccs2)c1N | 7 | -5 | -4 | 22* | -7
Cc1ccsc1C(=O)N1CCC(N2CCC(C(=O)NCC3CCCO3)CC2)CC1 (stereo not drawn) | -3 | -1 | -2 | 35* | 0
CC(=O)Nc1c2c(nn1-c1ccc(F)cc1)CSC2 | 9 | -2 | -4 | 3 | .
COc1ccc(C)cc1NC(=O)CCc1ccc(S(=O)(=O)N2CCOCC2)cc1 | -2 | . | . | -1 | .
Cc1ccc(C(=O)N/C(=C/c2ccco2)C(=O)NCCCn2ccnc2)cc1 | -3 | 0 | -1 | -7 | .
COc1ccc(C2c3ccc4ccccc4c3Oc3ncn(CCN(C)C)c(=N)c32)cc1 (stereo not drawn) | -6 | -3 | -2 | -10 | .
CC(=O)N1CCc2cc(C(=O)CN3CCN(c4ccccc4F)CC3)ccc21 | 13 | -4 | -2 | -7 | .
O=C(N/N=C/c1cc2c(cc1Br)OCO2)c1c[nH]c2ccccc12 | -5 | -2 | -4 | 29* | 2
CCc1ccc(/C=C2\SC(=S)N(CCCC(=O)N(CCO)c3ccccc3)C2=O)cc1 | 7 | . | . | . | .
CN(CC(=O)Nc1ccc(F)c(F)c1F)C(=O)CC1OC(=O)c2ccccc21 (stereo not drawn) | 4 | . | . | -2 | .
CN(CC(=O)Nc1ccccc1Cl)C(=O)COC(=O)c1ccc(-c2ccc(O)cc2)cc1 | -9 | . | . | 45* | 0
COc1ccc(C)cc1NC(=O)Nc1ccc2c(c1)CCC2 | -9 | -3 | 0 | 23* | 1
Cc1ccc(CNC(=O)c2nnn(CC(=O)Nc3cccc(C)c3C)c2N)cc1 | 6 | -2 | -5 | 66* | -1
CC(=O)Nc1ccc(NC(=O)C2CCCN(S(=O)(=O)c3ccc(-n4cnnn4)cc3)C2)cc1 (stereo not drawn) | 5 | -3 | -4 | 23* | 0
CC(NC(=S)NC1CCC(C(C)(C)C)CC1)c1ccccc1 (stereo not drawn) | -4 | -2 | -6 | 1 | .
O=C(Nc1ccccc1)c1cc2ccc3ccccc3c2s1 | -4 | -2 | -2 | -10 | .
Cc1ccc(C(=O)NC(=S)Nc2ccc3[nH]c(=O)[nH]c3c2)c(C)c1 | 7 | -3 | -1 | 28* | 7
COc1ccc(-n2c(=O)c3c4c(sc3n(CC(N)=O)c2=O)CCCCC4)cc1 | -2 | -1 | -2 | 30* | -1
O=C(NCCc1ccncc1)c1ccc2nc(Cc3cccc(Cl)c3)oc2c1 | -6 | -2 | -2 | -10 | .
O=C(NCc1ccccc1)c1cc(C2CCCN(C(=O)CCCc3ccccc3)C2)on1 (stereo not drawn) | -1 | . | . | . | .

High-throughput results from PubChem.
